The values below come from ChEMBL document CHEMBL5653605, “Reduced VEGF production, angiogenesis, and vascular regrowth contribute to the antitumor properties of dual mTORC1/mTORC2 inhibitors” (Cancer Res, 2011).

Calls of active or inactive are those of the source. The calls are words filed in the database; no cut-off is given here.

Data set [1] has as its target Proto-oncogene tyrosine-protein kinase Src (Homo sapiens, UniProt P12931). Nature of the data set: Inhibition of SRC (unknown origin) assessed as reduction in phosphorylated FAK level by cell based assay.
The subject of data set [2] is Mus musculus. Nature of the data set: In vivo inhibition of 4E-BP1 phosphorylation at Ser37/46 residues in nu/nu CD-1 mouse xenografted with human GEO cells at 65 mg/kg administered for 12 days and measured 2 hrs post last dose by Western blot analysis. It counts as functional, organism-based. As to conditions: time 290.0 hrs. The procedure, abridged:
(§1)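 nu/nu CD-1 mice carrying s.c. GEO flank xenografts dosed 65 mg/kg for 12 days; tumors snap-frozen 2, 8, 24 h after dosing, homogenized in Triton X-100/HEPES pH 7.4 lysis buffer with phosphatase inhibitors; phospho and total 4E-BP1 (37/46), Akt (S473), S6 (235/236) quantified by Western blot; n=2.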

The subject of data set [3] is OVCAR-5. Briefly: Antitumor activity against human OVCAR-5 cells xenografted in nu/nu CD-1 mouse assessed as tumor growth inhibition at 50 mg/kg qd administered for 14 days and measured twice weekly relative to control. In kind it is functional. As to conditions: OVCAR-5, 336 h, time 14 day, read-out: TGI. Put shortly:
(§2)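 Xenograft combination study: H292 or Ovar-5 cells implanted s.c. in the right flank of nu/nu CD-1 mice. Ovar-5 cells grown in RPMI with 10% serum and 1% L-glutamine. […] Tumor growth followed, with growth inhibition reported as median TGI over the dosing period.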

In data set [4] the target is T1, Serine/threonine-protein kinase mTOR (Homo sapiens, UniProt P42345). Briefly: Inhibition of mTOR (unknown origin) assessed as reduction in 4E-BP1 phosphorylation by cell based assay.
For data set [5], the target named is Eukaryotic translation initiation factor 4E-binding protein 1 (Homo sapiens) (UniProt Q13541). Nature of the data set: Inhibition of 4E-BP1 phosphorylation at Ser 37/46 residues in serum deprived/insulin stimulated human OVCAR-3 cells harboring PTEN and wild type PI3K preincubated for 2 hrs followed by insulin stimulation and measured immediately by Western blot analysis. In kind it is cell-based. As to conditions: dose 0.001-10 µM.
Sequence of Eukaryotic translation initiation factor 4E-binding protein 1 (Homo sapiens) (Q13541 whole entry): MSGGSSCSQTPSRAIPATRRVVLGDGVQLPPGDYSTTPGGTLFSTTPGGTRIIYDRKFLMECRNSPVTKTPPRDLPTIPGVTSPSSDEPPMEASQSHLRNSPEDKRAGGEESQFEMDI

Data set [6] deals with GEO. Briefly: Antitumor activity against human GEO cells xenografted in nu/nu CD-1 mouse assessed as slower tumor growth at 65 mg/kg administered once a day for 12 days and measured twice weekly. It counts as functional, organism-based. As to conditions: time 12.0 day.
The nature of data set [7]: Inhibition of MAPK (unknown origin) signaling axis assessed as reduction in phosphorylated ERK1/2 level by cell based assay. As to conditions: Homo sapiens.
In data set [8] the test system is Mus musculus. Briefly: In vivo inhibition of AKT phosphorylation at Ser473 residues in nu/nu CD-1 mouse xenografted with human GEO cells at 65 mg/kg administered for 12 days and measured 2 to 24 hrs post last dose by Western blot analysis relative to control. Particulars: time 290-312 hrs.
The subject of data set [9] is NCI-H292. Briefly: Antitumor activity against human NCI-H292 cells xenografted in nu/nu CD-1 mouse assessed as maximal tumor regression at 50 mg/kg qd administered for 21 days in presence of sunitinib and measured twice weekly relative to control. In kind it is functional. As to conditions: time 21 day.
Data set [10] deals with OVCAR-3. Briefly: Inhibition of S6K at […] residues in serum deprived/insulin stimulated human OVCAR-3 cells harboring PTEN and wild type PI3K assessed as inhibition of s6 substrate phosphorylation at […] residue at 0.001 to 10 uM preincubated for 2 hrs followed by insulin stimulation and measured immediately by Western blot analysis. In kind it is cell-based. As to conditions: dose 0.001-10 µM.

The target of data set [11] is Epidermal growth factor receptor (Homo sapiens, UniProt P00533). Nature of the data set: Inhibition of EGFR phosphorylation (unknown origin) by cell based assay.
Sequence of Epidermal growth factor receptor (P00533 whole entry): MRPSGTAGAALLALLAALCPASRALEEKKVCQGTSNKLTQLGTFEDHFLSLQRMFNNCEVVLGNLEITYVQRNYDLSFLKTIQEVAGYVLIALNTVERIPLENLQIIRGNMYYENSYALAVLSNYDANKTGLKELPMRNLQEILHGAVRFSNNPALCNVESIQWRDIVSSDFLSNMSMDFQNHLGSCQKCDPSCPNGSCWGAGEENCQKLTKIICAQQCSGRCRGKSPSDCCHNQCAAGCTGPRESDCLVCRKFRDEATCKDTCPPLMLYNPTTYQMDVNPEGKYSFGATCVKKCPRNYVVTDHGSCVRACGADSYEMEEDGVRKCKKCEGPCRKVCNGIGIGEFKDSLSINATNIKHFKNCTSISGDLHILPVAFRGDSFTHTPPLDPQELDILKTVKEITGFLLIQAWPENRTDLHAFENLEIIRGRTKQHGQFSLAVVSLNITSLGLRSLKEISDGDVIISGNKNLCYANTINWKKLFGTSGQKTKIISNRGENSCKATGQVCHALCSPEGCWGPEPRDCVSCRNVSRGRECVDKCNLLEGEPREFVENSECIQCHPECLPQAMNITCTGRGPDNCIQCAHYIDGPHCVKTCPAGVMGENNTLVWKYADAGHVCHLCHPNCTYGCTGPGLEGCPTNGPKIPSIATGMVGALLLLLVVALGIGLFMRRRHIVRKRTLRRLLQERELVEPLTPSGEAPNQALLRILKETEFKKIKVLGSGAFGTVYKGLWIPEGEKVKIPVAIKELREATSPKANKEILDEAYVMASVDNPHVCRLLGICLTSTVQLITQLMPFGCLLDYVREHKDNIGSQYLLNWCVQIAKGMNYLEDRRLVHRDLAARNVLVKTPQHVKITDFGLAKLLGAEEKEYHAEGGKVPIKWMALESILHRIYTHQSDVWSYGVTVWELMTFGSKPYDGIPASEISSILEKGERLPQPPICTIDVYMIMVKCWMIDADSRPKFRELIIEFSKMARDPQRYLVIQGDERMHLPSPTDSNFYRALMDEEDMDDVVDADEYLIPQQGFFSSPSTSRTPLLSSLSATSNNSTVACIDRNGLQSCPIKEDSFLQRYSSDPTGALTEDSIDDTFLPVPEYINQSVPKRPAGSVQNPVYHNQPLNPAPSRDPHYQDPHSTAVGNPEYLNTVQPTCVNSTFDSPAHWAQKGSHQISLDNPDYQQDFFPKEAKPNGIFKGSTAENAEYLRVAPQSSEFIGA
The test system of data set [12] is OVCAR-5. Nature of the data set: Antitumor activity against human OVCAR-5 cells xenografted in nu/nu CD-1 mouse assessed as tumor growth inhibition at 50 mg/kg qd administered for 14 days in presence of sunitinib and measured twice weekly relative to control. It counts as functional. As to conditions: OVCAR-5, 336 h, time 14 day, read-out: TGI. Put shortly: as §2

Data set [13] is described as follows: Drug concentration in nu/nu CD-1 mouse plasma xenografted with human GEO cells at 65 mg/kg administered for 12 days and measured 8 hrs post last dose. It counts as ADME, organism-based. The procedure, abridged:
(§3)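 nu/nu CD-1 mice bearing s.c. right-flank GEO xenografts dosed at 65 mg/kg for 12 days; plasma drug level sampled at 2 or 8 h after last dose; median reported.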

Data set [14] has as its system Mus musculus. Nature of the data set: In vivo inhibition of S6 phosphorylation at 235/236 residues in nu/nu CD-1 mouse xenografted with human GEO cells at 65 mg/kg administered for 12 days and measured 2 to 24 hrs post last dose by Western blot analysis. Particulars: time 290-312 hrs. It counts as functional, organism-based. Put shortly:
as §1

The nature of data set [15]: Drug concentration in nu/nu CD-1 mouse plasma xenografted with human GEO cells at 65 mg/kg administered for 12 days and measured 2 hrs post last dose. It counts as ADME, organism-based. Put shortly: as §3
For data set [16], the target named is T1, Serine/threonine-protein kinase mTOR. Nature of the data set: Inhibition of mTOR (unknown origin).
The test system of data set [17] is OVCAR-5. Nature of the data set: Antitumor activity against human OVCAR-5 cells xenografted in nu/nu CD-1 mouse assessed as maximal tumor regression at 50 mg/kg qd administered for 14 days in presence of sunitinib and measured twice weekly relative to control. In kind it is functional. As to conditions: time 14 day.
In data set [18] the target is Phosphatidylinositol 4,5-bisphosphate 3-kinase catalytic subunit beta isoform (Homo sapiens, UniProt P42338). Briefly: Inhibition of PI3Kbeta (unknown origin) in presence of ATP by HTRF assay. Put shortly:
(§4)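 PI3K activity by HTRF assay at […] ATP.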

Data set [19] concerns NCI-H292. Briefly: Antitumor activity against human NCI-H292 cells xenografted in nu/nu CD-1 mouse assessed as tumor growth inhibition at 50 mg/kg qd administered for 21 days and measured twice weekly relative to control. In kind it is functional. As to conditions: NCI-H292, 504 h, time 21 day, read-out: TGI. The procedure, abridged: as §2
Data set [20] addresses Ephrin type-A receptor 2 (Homo sapiens, UniProt P29317). Nature of the data set: Inhibition of EphA2 phosphorylation (unknown origin) by cell based assay.
Data set [21] concerns the target mTORC1 (Homo sapiens, UniProt P42345). Briefly: Competitive inhibition of mTORC1 immunoprecipitated from human HeLa cells using His-tagged 4E-BP1 as substrate incubated for 30 mins in presence of ATP by chemiluminescence based ELISA. Put shortly: (§5)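 Native mTORC1 or mTORC2 complex immunoprecipitated from HeLa lysates; kinase reaction run at 1 mM ATP.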
The target in data set [22] is mTORC2 (Homo sapiens, UniProt P42345). Briefly: Competitive inhibition of mTORC2 immunoprecipitated from human HeLa cells using His-tagged 4E-BP1 as substrate incubated for 30 mins in presence of ATP by chemiluminescence based ELISA. The procedure, abridged: as §5
Data set [23] deals with RAC-alpha serine/threonine-protein kinase (Homo sapiens) (UniProt P31749). Briefly: Inhibition of AKT phosphorylation at Ser 473 site in serum deprived/insulin stimulated human OVCAR-3 cells harboring PTEN and wild type PI3K preincubated for 2 hrs followed by insulin stimulation and measured immediately by Western blot analysis. As to conditions: dose 0.001-10 µM. It counts as cell-based.
Sequence of RAC-alpha serine/threonine-protein kinase (Homo sapiens) (P31749 whole entry): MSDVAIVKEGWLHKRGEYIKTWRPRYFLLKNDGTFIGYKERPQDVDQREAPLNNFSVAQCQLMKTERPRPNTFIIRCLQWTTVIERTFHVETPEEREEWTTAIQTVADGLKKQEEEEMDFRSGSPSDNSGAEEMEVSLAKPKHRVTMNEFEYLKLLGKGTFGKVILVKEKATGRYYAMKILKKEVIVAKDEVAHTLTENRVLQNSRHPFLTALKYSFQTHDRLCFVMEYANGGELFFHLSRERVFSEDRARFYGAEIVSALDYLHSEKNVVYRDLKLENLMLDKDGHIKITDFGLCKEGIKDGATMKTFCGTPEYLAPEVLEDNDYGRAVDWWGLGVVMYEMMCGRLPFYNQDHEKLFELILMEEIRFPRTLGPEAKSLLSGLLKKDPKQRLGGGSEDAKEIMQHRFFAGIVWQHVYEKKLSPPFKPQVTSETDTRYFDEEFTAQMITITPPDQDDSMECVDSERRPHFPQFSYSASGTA

Data set [24] has as its target Proline-rich AKT1 substrate 1 (Homo sapiens) (UniProt Q96B36). Nature of the data set: Inhibition of PRAS40 phosphorylation at Ser 246 residue in serum deprived/insulin stimulated human OVCAR-3 cells harboring PTEN and wild type PI3K preincubated for 2 hrs followed by insulin stimulation and measured immediately by Western blot analysis. It counts as cell-based. Particulars: dose 0.001-10 µM.

Data set [25] concerns the target Vascular endothelial growth factor receptor 2 (Homo sapiens, UniProt P35968). Nature of the data set: Inhibition of VEGFR2 phosphorylation (unknown origin) by cell based assay.
The subject of data set [26] is NCI-H292. Briefly: Antitumor activity against human NCI-H292 cells xenografted in nu/nu CD-1 mouse assessed as tumor growth inhibition at 50 mg/kg qd administered for 21 days in presence of sunitinib and measured twice weekly relative to control. As to conditions: NCI-H292, 504 h, time 21 day, read-out: TGI. In kind it is functional. The procedure, abridged:
as §2

The target in data set [27] is Phosphatidylinositol 4,5-bisphosphate 3-kinase catalytic subunit gamma isoform (Homo sapiens, UniProt P48736). Briefly: Inhibition of PI3Kgamma (unknown origin) in presence of ATP by HTRF assay. The procedure, abridged: as §4
Sequence of Phosphatidylinositol 4,5-bisphosphate 3-kinase catalytic subunit gamma isoform (P48736 whole entry, canonical isoform): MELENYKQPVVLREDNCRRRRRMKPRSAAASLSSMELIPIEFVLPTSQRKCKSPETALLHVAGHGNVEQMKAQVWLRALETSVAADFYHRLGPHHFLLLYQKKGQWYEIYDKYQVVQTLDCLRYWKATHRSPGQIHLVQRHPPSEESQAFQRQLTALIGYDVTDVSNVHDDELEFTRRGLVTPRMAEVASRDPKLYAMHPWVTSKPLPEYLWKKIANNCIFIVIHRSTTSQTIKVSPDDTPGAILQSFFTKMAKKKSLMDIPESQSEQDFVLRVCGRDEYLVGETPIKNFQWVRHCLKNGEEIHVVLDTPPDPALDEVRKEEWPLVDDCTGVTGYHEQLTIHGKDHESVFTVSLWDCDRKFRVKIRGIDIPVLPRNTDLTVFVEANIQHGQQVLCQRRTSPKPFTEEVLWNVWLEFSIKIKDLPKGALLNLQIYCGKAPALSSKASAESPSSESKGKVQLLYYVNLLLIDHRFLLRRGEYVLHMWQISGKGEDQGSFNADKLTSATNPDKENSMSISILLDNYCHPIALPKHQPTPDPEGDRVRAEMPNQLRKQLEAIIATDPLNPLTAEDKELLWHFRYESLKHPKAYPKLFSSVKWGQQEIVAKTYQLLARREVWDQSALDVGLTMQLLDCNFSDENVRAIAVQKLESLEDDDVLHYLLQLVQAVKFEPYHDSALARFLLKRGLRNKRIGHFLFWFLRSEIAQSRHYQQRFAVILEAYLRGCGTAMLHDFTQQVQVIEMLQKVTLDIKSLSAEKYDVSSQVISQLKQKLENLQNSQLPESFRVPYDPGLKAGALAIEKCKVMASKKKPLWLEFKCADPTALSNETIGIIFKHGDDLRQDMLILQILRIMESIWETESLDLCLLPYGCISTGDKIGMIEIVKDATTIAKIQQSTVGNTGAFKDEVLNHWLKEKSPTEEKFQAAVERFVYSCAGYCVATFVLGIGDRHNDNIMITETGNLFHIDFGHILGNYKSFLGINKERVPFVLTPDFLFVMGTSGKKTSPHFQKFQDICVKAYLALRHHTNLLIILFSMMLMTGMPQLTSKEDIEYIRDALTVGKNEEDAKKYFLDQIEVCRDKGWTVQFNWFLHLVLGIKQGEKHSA
Data set [28] concerns OVCAR-3. Briefly: Inhibition of S6K phosphorylation at 235/236 residues in serum deprived/insulin stimulated human OVCAR-3 cells harboring PTEN and wild type PI3K at 0.001 to 10 uM preincubated for 2 hrs followed by insulin stimulation and measured immediately by Western blot analysis. It counts as cell-based. Particulars: dose 0.001-10 µM.
For data set [29], the system named is NCI-H292. Nature of the data set: Antitumor activity against human NCI-H292 cells xenografted in nu/nu CD-1 mouse assessed as maximal tumor regression at 40 mg/kg qd administered for 21 days in presence of OSI-027 and measured twice weekly relative to control. In kind it is functional. As to conditions: time 21 day.
Data set [30] concerns NCI-H292. Briefly: Antitumor activity against human NCI-H292 cells xenografted in nu/nu CD-1 mouse assessed as tumor growth inhibition at 40 mg/kg qd administered for 21 days in presence of OSI-027 and measured twice weekly relative to control. It counts as functional. Particulars: NCI-H292, 504 h, time 21 day, read-out: TGI. Put shortly: as §2
In data set [31] the test system is OVCAR-5. Briefly: Antitumor activity against human OVCAR-5 cells xenografted in nu/nu CD-1 mouse assessed as tumor growth inhibition at 40 mg/kg qd administered for 14 days in presence of OSI-027 and measured twice weekly relative to control. In kind it is functional. As to conditions: OVCAR-5, 336 h, time 14 day, read-out: TGI. Put shortly:
as §2

Data set [32] relates to NCI-H292. Nature of the data set: Antitumor activity against human NCI-H292 cells xenografted in nu/nu CD-1 mouse assessed as tumor growth inhibition at 40 mg/kg qd administered for 21 days and measured twice weekly relative to control. As to conditions: NCI-H292, 504 h, time 21 day, read-out: TGI. It counts as functional. The procedure, abridged:
as §2

For data set [33], the system named is OVCAR-5. Nature of the data set: Antitumor activity against human OVCAR-5 cells xenografted in nu/nu CD-1 mouse assessed as maximal tumor regression at 40 mg/kg qd administered for 14 days in presence of OSI-027 and measured twice weekly relative to control. Particulars: time 14 day. In kind it is functional.
The subject of data set [34] is OVCAR-5. Briefly: Antitumor activity against human OVCAR-5 cells xenografted in nu/nu CD-1 mouse assessed as tumor growth inhibition at 40 mg/kg qd administered for 14 days and measured twice weekly relative to control. In kind it is functional. As to conditions: OVCAR-5, 336 h, time 14 day, read-out: TGI. The procedure, abridged:
as §2

Sequence of Ephrin type-A receptor 2 (P29317 whole entry): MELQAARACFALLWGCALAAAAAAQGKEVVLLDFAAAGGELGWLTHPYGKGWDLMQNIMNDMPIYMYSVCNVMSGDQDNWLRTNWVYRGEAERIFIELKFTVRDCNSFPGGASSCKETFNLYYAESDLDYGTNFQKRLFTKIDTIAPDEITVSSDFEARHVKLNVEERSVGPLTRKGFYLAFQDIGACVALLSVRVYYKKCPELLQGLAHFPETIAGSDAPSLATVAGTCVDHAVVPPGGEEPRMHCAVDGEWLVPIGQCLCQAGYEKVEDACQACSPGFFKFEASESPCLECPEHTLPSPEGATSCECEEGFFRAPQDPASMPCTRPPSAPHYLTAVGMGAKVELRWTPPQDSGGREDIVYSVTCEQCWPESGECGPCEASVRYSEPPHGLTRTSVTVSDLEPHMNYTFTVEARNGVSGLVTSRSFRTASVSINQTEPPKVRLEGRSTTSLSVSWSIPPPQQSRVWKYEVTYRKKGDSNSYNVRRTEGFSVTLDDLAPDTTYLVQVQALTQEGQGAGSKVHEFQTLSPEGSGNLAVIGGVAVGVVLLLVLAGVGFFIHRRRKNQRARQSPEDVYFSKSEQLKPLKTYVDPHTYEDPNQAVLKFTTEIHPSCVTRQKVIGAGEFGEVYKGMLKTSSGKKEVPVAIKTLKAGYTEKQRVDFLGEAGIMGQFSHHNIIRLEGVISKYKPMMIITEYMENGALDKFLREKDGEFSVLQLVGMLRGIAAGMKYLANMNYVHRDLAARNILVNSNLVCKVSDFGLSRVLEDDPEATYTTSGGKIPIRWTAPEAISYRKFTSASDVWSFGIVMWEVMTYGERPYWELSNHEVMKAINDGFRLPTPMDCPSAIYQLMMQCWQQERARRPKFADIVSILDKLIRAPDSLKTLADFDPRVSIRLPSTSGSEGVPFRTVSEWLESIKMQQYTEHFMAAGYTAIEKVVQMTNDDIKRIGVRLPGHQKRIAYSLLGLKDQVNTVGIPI
Sequence of Proto-oncogene tyrosine-protein kinase Src (P12931 2-536 limits assumed): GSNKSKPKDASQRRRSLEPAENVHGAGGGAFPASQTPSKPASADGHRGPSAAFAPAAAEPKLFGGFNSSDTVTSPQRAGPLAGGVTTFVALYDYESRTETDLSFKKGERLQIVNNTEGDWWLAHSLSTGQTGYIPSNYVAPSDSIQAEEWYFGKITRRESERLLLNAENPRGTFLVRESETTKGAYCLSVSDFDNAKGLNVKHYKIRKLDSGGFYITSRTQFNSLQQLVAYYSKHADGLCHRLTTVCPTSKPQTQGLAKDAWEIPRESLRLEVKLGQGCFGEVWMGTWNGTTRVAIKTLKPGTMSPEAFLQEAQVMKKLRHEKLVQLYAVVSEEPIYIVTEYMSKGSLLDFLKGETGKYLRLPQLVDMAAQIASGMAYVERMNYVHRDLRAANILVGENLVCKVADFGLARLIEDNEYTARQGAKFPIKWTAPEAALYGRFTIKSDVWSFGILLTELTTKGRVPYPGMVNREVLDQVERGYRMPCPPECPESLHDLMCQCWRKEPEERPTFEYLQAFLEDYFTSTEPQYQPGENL

As to `COc1cccc2cc(-c3nc([C@H]4CC[C@H](C(=O)O)CC4)n4ncnc(N)c34)[nH]c12` [OSI-027], the IC50 is > 40 µM in data set [1]; 1 µM in data set [4]; > 20 µM in data set [7]; > 40 µM in data set [11]; 0.004 µM in [16]; > 30 µM in data set [18]. Also, the IC50 in data set [20] is > 40 µM; in [21], 0.022 µM; in data set [22] it was 0.065 µM; in [25], > 40 µM; in [27], 0.42 µM. The inhibition entry in data set [2], in data set [8], in [10], in data set [14] and in data set [28] was “Active” in each case. For the same compound, the inhibition in vivo at 50 mg/kg is 55% in [3], 100% in [12], 61% in [19] and 100% in data set [26]. Besides, the inhibition result in [5], in data set [23] and in [24] was “Dose-Dependent Effect” in each case. In addition, the result in data set [6] was Active. For the same compound, the Activity came out at 59% in data set [9] and 38% in data set [17]. The compound also yielded a concentration at 296 h in data set [13] of 14.9 µM. In data set [15], this compound yielded a concentration at 290 h of 21.3 µM.

`CCN(CC)CCNC(=O)c1c(C)[nH]c(/C=C2\C(=O)Nc3ccc(F)cc32)c1C` [SUNITINIB]: the Activity in data set [29] was determined as 59%; in data set [33] it was 38%. For the same compound, the inhibition in vivo at 40 mg/kg in data set [30] worked out at 100%; in data set [31], 100%; in data set [32], 47%; in data set [34], 68%.
